# Assay outcomes from PubChem BioAssay.
# SF1 activator: activates the human nuclear receptor SF-1 | Q13285 | CHO-K1 Gal4-SF-1 LBD luciferase reporter; % increase over DMSO SF-1-specific signal | activation, % at 10 µM | 65,000 compounds, 1.9% hits | AID 522;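 active = activation above the mean activation of all tested compounds plus 3 SD, cut at about 50% in these data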
#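 Material: Gal4–SF-1 LBD one-hybrid luciferase reporter in CHO-K1 cells | Amount: 4,000 cells per well | Compound dosing: 10 µM single point, 1% DMSO | Schedule: 20 h compound treatment, 37 °C | Measured by: SteadyLite luciferase luminescence | Evaluation: Percent activation versus DMSO | Control set: DMSO-treated SF-1-transfected cells as negative, DMSO-treated mock-transfected cells lacking SF-1 as background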
# MT1-MMP txn act: MT1-MMP promoter transcription activation; HT1080 MT1-MMP promoter luciferase reporter, luminescence, overnight; stronger effect = higher value; activation factor at 10 µM; 86,000 compounds, 0.16% hits; AID 750;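 active = activation factor of at least 2 for MT1-MMP transcription at 10 µM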
# TNAP act mid DEA: activators of human TNAP at intermediate phosphate acceptor; purified TNAP, CDP-star luminescence, 100 mM DEA, 30 min; stronger effect = higher value; scale: 0 levamisole-inhibited, 1 vehicle-only enzyme; activation factor at 20 µM; P05186; AID 813; 64,000 tested, under 10 active;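 active = activation factor of at least 2 at 20 µM, relative to controls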
# RORA act: activates the human nuclear receptor RORA; CHO-K1 Gal4-RORA LBD luciferase reporter, luminescence; percent increase over mock-subtracted basal signal; activation, % at 10 µM; 65,000 compounds, 1.5% hits; AID 560;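 active = activation above the mean of all tested compounds plus 3 SD, cut at about 49% in these data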
# Mac1 fbg inh: CD11b/CD18-fibrinogen binding inhibition; P05107+P11215; K562 CD11b/CD18 adhesion to fibrinogen, ATPlite luminescence; Mn2+ added to activate the integrin; inhibition, % at 10 µM; 93,000 compounds, 0.54% hits;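 active = primary inhibition of 50% or more at 10 µM, then 40% or more on retest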
# Target sequence (P05107 whole entry, looked up, other chains not shown): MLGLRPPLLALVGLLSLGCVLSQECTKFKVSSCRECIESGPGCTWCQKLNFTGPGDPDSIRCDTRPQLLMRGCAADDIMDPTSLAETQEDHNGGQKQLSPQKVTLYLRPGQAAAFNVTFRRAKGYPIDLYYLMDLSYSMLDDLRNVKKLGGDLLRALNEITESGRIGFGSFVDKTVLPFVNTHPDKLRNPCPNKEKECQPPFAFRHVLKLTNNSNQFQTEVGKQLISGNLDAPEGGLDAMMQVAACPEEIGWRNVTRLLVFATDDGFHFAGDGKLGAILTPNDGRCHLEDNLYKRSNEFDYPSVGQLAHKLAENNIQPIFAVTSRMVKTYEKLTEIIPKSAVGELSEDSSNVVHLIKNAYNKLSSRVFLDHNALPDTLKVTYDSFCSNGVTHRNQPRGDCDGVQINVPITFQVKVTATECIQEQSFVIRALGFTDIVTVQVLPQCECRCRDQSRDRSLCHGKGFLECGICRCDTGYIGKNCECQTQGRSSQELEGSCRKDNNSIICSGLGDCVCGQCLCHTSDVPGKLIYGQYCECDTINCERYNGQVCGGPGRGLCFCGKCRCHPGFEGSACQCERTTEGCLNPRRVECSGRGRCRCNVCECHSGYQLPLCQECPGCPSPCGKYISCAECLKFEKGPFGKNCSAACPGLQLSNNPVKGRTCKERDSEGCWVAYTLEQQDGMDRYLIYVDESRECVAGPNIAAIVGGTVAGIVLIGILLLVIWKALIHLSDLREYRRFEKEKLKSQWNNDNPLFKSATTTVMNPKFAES
# CD11b adhes enh: CD11b/CD18-fibrinogen binding enhancement; activation, % at 10 µM; 93,000 compounds, 0.07% hits; AID 1499; K562 CD11b/CD18 adhesion to fibrinogen, ATPlite luminescence; P05107+P11215;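 active = 10 µM primary screen giving 50% or more activity, confirmed by 40% or more on retest at that dose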
# Numbers stand for hits; i = inactive; nt = no result given. Most compounds without a hit are left out; they make up all but 2.1% or so of the library.
SMILES,SF1 activator,MT1-MMP txn act,TNAP act mid DEA,RORA act,Mac1 fbg inh,CD11b adhes enh
COc1cccc(CC(NC(C)=O)C(=O)NC2CCN(c3c4c(nc5ncnn35)CCC4)CC2)c1 (centres undefined),72,i,i,i,nt,nt
Cc1cc(C)c[n+](-c2[nH]c(=O)sc2/C=N/NC([S-])=Nc2ccccc2)c1,nt,nt,nt,nt,i,i
COc1ccccc1Oc1ccc(S(=O)(=O)NCc2ccccn2)cc1,i,i,i,i,68,i
COC(=O)[C@@]1(Cc2ccccc2)[C@H]2c3cc(C(=O)N4CCCC4)n(Cc4ccc(S(C)(=O)=O)cc4)c3C[C@H]2CN1C(=O)c1ccccc1,nt,i,nt,nt,nt,nt
O=C(Cn1c(=O)[nH]c2ccsc2c1=O)NC1CCCCCC1,i,i,i,i,nt,nt
COc1ccc(-c2nc(-c3ccccc3OC)no2)cc1OC,i,i,i,56,i,i
O=C1[O][Bi][O]c2ccccc21,nt,i,nt,nt,nt,nt
Cc1nn(-c2ccccc2)c(C)c1NC(=O)c1cccs1,i,nt,i,i,i,i
CCCc1noc(-c2ccc(-c3ccccc3)cc2)n1,55,i,i,57,i,i
Oc1cc(NCc2cccnc2)ccc1-c1nc2ccccc2o1,i,i,i,61,nt,nt
O=C(NNC(=O)c1ccccc1Br)c1cccc(Cl)c1,nt,nt,nt,nt,i,i
Cc1ccccc1N1CN(Cc2ccco2)CNC1=S,nt,nt,nt,nt,i,i
CCOc1ccccc1NC1c2ccccc2C(=O)N1c1ccc(C)cn1 (centres undefined),i,i,i,63,i,i
Nc1ccc2oc(CCc3ccccc3)nc2c1,79,i,i,144,i,i
CCOc1ccc(C(=O)Nc2ccc(Cl)cn2)cc1Cl,i,i,i,86,nt,nt
COc1cccc2c(=O)c(SC(F)(F)C(F)C(F)(F)F)c(C)[nH]c12 (centres undefined),51,i,i,i,i,i
CN1CCN(c2ccc(C(=O)c3ccc(F)cc3)cc2)CC1,i,i,i,61,i,i
Cc1ccc(S(=O)(=O)CC2CSc3nc4ccccc4n32)cc1 (centres undefined),nt,nt,nt,nt,93,i
CCCCNc1ncnc2c1cnn2-c1ccccc1,i,i,i,63,i,i
CN1C(=O)CSc2ccc(NC(=O)N3CCc4ccccc43)cc21,105,i,i,75,i,i
COc1ccc(CNC(=O)C2CCCN(c3nccc(C)n3)C2)cc1 (centres undefined),nt,i,nt,nt,nt,nt
O=C(NNC1=C(C(=O)C(F)(F)F)CCC1)c1cccc(Cl)c1,nt,i,nt,nt,99,i
CC(=O)N1[C@H](Cc2ccccc2)C=C[C@]1(C)C(=O)NCc1cc(F)cc(C(F)(F)F)c1,nt,i,nt,nt,nt,nt
CCOC(=O)C1=C(CCc2ccccc2)NC(=O)NC1c1ccc(C#N)cc1 (centres undefined),nt,i,nt,nt,nt,nt
Cc1nc(NC(=O)c2cc3c(s2)CCCCC3)sc1C(=O)N(C)C,60,i,i,i,i,i
SMILES,SF1 activator,MT1-MMP txn act,TNAP act mid DEA,RORA act,Mac1 fbg inh,CD11b adhes enh
CC(C)(C)n1ncc2c(=O)n(CC(=O)NCc3ccccc3Cl)cnc21,74,i,nt,i,i,i
Cc1c(/C=C(\C#N)c2nn(-c3ccccc3)c(N)c2C#N)c2ccccc2n1Cc1ccc(F)cc1,nt,i,nt,nt,i,i
COc1cc(CN(C)CC(=O)c2[nH]c(C)c(C(C)=O)c2C)ccc1OC(F)F,i,i,i,i,74,i
COc1cc([N+](=O)[O-])ccc1NC(=O)CCCOc1cccc(C)c1C,nt,nt,nt,nt,i,i
Cn1nnc(NC(=O)c2cccc(OCc3ccccc3)c2)n1,i,i,i,54,i,i
O=C(O)c1ccccc1COc1ccccc1Cl,i,i,i,i,i,i
N#CC1=C(SCC(=O)c2ccccc2)NC2=C(C(=O)CCC2)C1c1ccco1 (centres undefined),100,i,i,174,i,i
COc1cc(NC2c3ccccc3C(=O)N2c2ccc(C)cn2)cc(OC)c1OC (centres undefined),i,i,i,i,i,i
Cn1c(NC(=O)CCC2CCCCC2)cc(=O)n(C)c1=O,92,i,i,i,i,i
COc1ccc(-c2cc3nc(C)cc(NCCO)n3n2)cc1,i,i,i,i,i,i
O=C(Nc1ccccc1)N(O)c1ccc(Cl)cc1,58,i,i,i,nt,nt
CCCCc1cc(O)c(CCCC)c(O)c1,i,i,i,50,i,i
COC(=O)c1ccc(C(NC(=O)OCc2ccccc2)/C(C)=C/[C@@H](C)CO)cc1 (some centres undefined),nt,i,nt,nt,nt,nt
N#Cc1c(C(F)(F)F)cc(-c2ccc(Cl)cc2)[nH]c1=O,nt,nt,nt,nt,104,i
Cc1ccc(N2C(=O)c3ccc(C(=O)N4CCOCC4)cc3C2=O)cc1C,nt,i,nt,nt,nt,nt
Cc1cc(C)c(S(=O)(=O)NCc2ccncc2)c(C)c1,nt,i,nt,nt,83,i
Clc1cccc(Nc2ncnc3c2cnn3-c2ccccc2)c1,i,i,i,i,i,i
CN1C(=O)CSc2ccc(NC(=O)N3CCN(c4ccccn4)CC3)cc21,i,i,i,i,i,i
COc1ccc(C(=O)c2ccc(OC)c(N)c2)cc1N,i,i,i,66,i,i
COc1ccc(CC(NC(C)=O)C(=O)NC2CCN(c3c4c(nc5ncnn35)CCC4)CC2)cc1 (centres undefined),i,i,i,i,i,i
C=CC(=O)N1c2ccccc2Sc2ccc(NC(=O)OCC)cc21,nt,i,nt,nt,nt,nt
Cc1ccccc1-c1nc2cc(N)ccc2o1,58,i,i,i,i,i
COc1ccc(/C=N/NC(=O)CSCC(=O)Nc2ccccc2)cc1OC,nt,nt,nt,nt,i,i
O=C(CSc1nc2ccccc2n1S(=O)(=O)c1ccccc1)N1CCCC1,nt,nt,nt,nt,i,i
COC(=O)c1sc(NC(=O)c2cc3c(s2)CCCC3)nc1C,i,i,i,i,i,i
SMILES,SF1 activator,MT1-MMP txn act,TNAP act mid DEA,RORA act,Mac1 fbg inh,CD11b adhes enh
COC(=O)c1ccc(C(NC(=O)OCc2ccccc2)/C(I)=C/[C@@H](C)C(=O)NCc2ccc(C)o2)cc1 (some centres undefined),nt,i,nt,nt,nt,nt
Nc1ccccc1NC1=CC(=O)CC(c2ccco2)C1 (centres undefined),i,i,i,i,i,i
O=C(COc1ccc(Cl)cc1Cl)Nc1ccc(Cl)cn1,i,i,i,i,i,i
O=C(c1ccco1)N1CCN(c2ccc(Cl)cc2)CC1,i,i,i,98,nt,nt
CCCc1cc(-c2[nH]ncc2-c2ccc3c(c2)OCCCO3)c(O)cc1OC,nt,i,nt,nt,i,i
CC(C)(C)n1ncc2c(=O)n(CC(=O)NCCc3ccccc3)cnc21,i,i,i,i,nt,nt
COc1ccc(-c2cn3c(C)c(C(=O)NC(C)(C)C)sc3n2)cc1,i,i,i,56,nt,nt
COc1ccc(S(=O)(=O)NCc2ccccn2)cc1Cl,i,i,i,i,i,i
CCC#CCOCC(=O)Nc1ccccc1,nt,i,nt,nt,nt,nt
CC(C)C1Cc2c(sc3[nH]c(=S)n(Cc4ccccc4)c(=O)c23)CO1 (centres undefined),nt,i,nt,nt,53,i
CCOCCCNc1nc2ccccc2[nH]1,i,i,i,i,i,i
